Data on eleven compounds can be found in ChEMBL document CHEMBL1833887, “Synthesis and evaluation of 7-substituted 4-aminoquinoline analogues for antimalarial activity” (J Med Chem, 2011).

The EC50 is the concentration needed to bring the measured effect to its halfway point. What is called pKa is the pH at which an ionisable group is half protonated. Lower therefore signals a stronger acid or weaker base. The term solubility denotes the concentration that dissolves in the medium under given conditions. A low value points to little dissolved substance.

The subject of data set [1] is Plasmodium falciparum. Description: Ratio of EC50 for chloroquine-resistant Plasmodium falciparum K1 infected in human erythrocytes to EC50 for chloroquine-sensitive Plasmodium falciparum 3D7 infected in human erythrocytes. In kind it is functional.
Data set [2] concerns Plasmodium falciparum. As to the kind of experiment: Antimalarial activity against chloroquine-sensitive Plasmodium falciparum 3D7 infected in human erythrocytes assessed as reduction in parasitemia after 72 hrs by spectrophotometry. In kind it is functional, organism-based. Conditions: 3D7, 72 h.
For the next data set, the system named is HepG2. As to the kind of experiment: Cytotoxicity against human HepG2 cells assessed as intracellular ATP level after 72 hrs by Celltiter-Glo luminescent assay. In kind it is cell-based. Conditions: HepG2, 72 h.
Data set [3] in a line: Dissociation constant, pKa of the compound. In kind it is physicochemical.
Data set [4] is described as follows: Ratio of EC50 for human HepG2 cells to EC50 for Plasmodium falciparum 3D7 infected in human erythrocytes.
Data set [5] is described as follows: Ratio of EC50 for human HepG2 cells to EC50 for Plasmodium falciparum K1 infected in human erythrocytes.
A short description of data set [6]: Solubility of the compound at pH 7.4 after 18 hrs by UV spectroscopic analysis. The class given is physicochemical. The conditions noted are these: buffer. The method, boiled down: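 Kinetic solubility. A 10 mM stock is diluted 1:100 into PBS pH 7.4 and incubated 18 h at room temperature, then filtered; the filtrate is mixed 1:1 with 1-propanol. UV spectrum (250–500 nm) compared by AUC with a 1-propanol/PBS reference. Single experiment in triplicate.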

A short description of data set [7]: Permeability of the compound at pH 7.4 after 30 mins by PAMPA. The class given is ADME. The conditions noted are these: read-out: permeability. The method, boiled down:
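PAMPA at pH 7.4. A 10 mM DMSO stock is diluted into system solution buffer; its UV spectrum serves as reference. Membrane painted with GIT lipid, acceptor chamber holds acceptor solution buffer. Sandwich stirred for 30 min, aqueous boundary layer set to 40. Donor and acceptor UV spectra read at 250–500 nm. Permeability coefficient from the AUCs of reference, donor and acceptor. Single experiment in triplicate.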
(The PAMPA barrier holds no transporters, so it reflects passive diffusion.)

Data set [8] deals with Plasmodium falciparum. As to the kind of experiment: Antimalarial activity against chloroquine-resistant Plasmodium falciparum K1 infected in human erythrocytes assessed as reduction in parasitemia after 72 hrs by spectrophotometry. In kind it is functional, organism-based. Conditions: K1, 72 h.

In brackets after ≈: the same amount, converted by molar mass.

With `Fc1ccc(Oc2ccc3c(NCCCNCc4ccc5c(c4)OCO5)ccnc3c2)cc1`, the “Ratio EC50” value with Plasmodium falciparum [1] was found to be 44.5; in data set [4], 1067; in [5], 24. Moreover, the figures for the EC50 in the data set on Plasmodium falciparum [2], in the data set with HepG2 and in the data set on Plasmodium falciparum [8] were 15 nM, 16000 nM and 667 nM, respectively. In data set [3], the pKa is 9.28. In addition, the concentration in solution in data set [6] (solubility at 18 h) came to 14.5 µM (≈ 6.46 µg/mL). Besides, the Papp at 0.5 h in [7] was determined as 317 ×10⁻⁶ cm/s.

Consider `FC(F)(F)c1ccc(-c2ccc3c(NCCCNCc4ccco4)ccnc3c2)cc1`, for which the “Ratio EC50” value is on record as 11 in the data set on Plasmodium falciparum [1], 171 in data set [4] and 15.5 in [5]. For the same compound, the values for the EC50 in the data set with Plasmodium falciparum [2], in the data set on HepG2 and with Plasmodium falciparum [8] were 20 nM, 3470 nM and 223 nM, respectively. The pKa in data set [3] was 9.47. The solubility at 18 h in data set [6] was 32 µM (≈ 13.6 µg/mL). For the same compound, the Papp at 0.5 h in data set [7] is 237 ×10⁻⁶ cm/s.

Regarding `COc1cccc(CNCCCNc2ccnc3cc(-c4ccc(F)cc4)ccc23)c1O`, the “Ratio EC50” value was 92.8 in the data set on Plasmodium falciparum [1], 742.9 in data set [4] and 8 in data set [5]. Further, the EC50 in the data set with Plasmodium falciparum [2] turned out to be 9 nM; in the data set with HepG2, 6840 nM; with Plasmodium falciparum [8], 854 nM. In addition, the pKa in data set [3] stood at 9.47. This compound also had a solubility at 18 h in [6] of 32 µM (≈ 13.8 µg/mL). The Papp at 0.5 h in data set [7] came out at 237 ×10⁻⁶ cm/s.

Turning to `COc1ccc(F)cc1CNCCCNc1ccnc2cc(Cc3ccc4c(c3)OCO4)ccc12`, the “Ratio EC50” value in the data set with Plasmodium falciparum [1] is reported as 0.8; in data set [4], 194.7; in data set [5], 255.8. Further, the figures for the EC50 in the data set with Plasmodium falciparum [2], with HepG2 and in the data set on Plasmodium falciparum [8] were 31 nM, 6040 nM and 24 nM, respectively. In addition, in data set [3], the pKa amounted to 9.47. In addition, in data set [6], the concentration in solution (solubility at 18 h) was 32 µM (≈ 15.2 µg/mL). Further, the Papp at 0.5 h in [7] amounted to 237 ×10⁻⁶ cm/s.

Take `Clc1ccc(Oc2ccc3c(NCCCNCc4ccc5c(c4)OCO5)ccnc3c2)cc1`: the results for the “Ratio EC50” value (in the data set on Plasmodium falciparum [1]; in [4]; in data set [5]) were 8.4, 189 and 22, respectively. Also, the EC50 in the data set with Plasmodium falciparum [2] was found to be 38 nM; in the data set on HepG2, 7200 nM; in the data set with Plasmodium falciparum [8] it was 320 nM. Further, the pKa in [3] was determined as 9.28. Also, the solubility at 18 h in data set [6] stood at 14.5 µM (≈ 6.7 µg/mL). In addition, the Papp at 0.5 h in data set [7] was 317 ×10⁻⁶ cm/s.

For the compound `COc1ccc(F)cc1CNCCCNc1ccnc2cc(-c3ccc(C(F)(F)F)cc3)ccc12`, the “Ratio EC50” value is recorded as 1.7 in the data set on Plasmodium falciparum [1], 96.8 in data set [4] and 58.4 in [5]. The EC50 is 54 nM with Plasmodium falciparum [2], 5190 nM with HepG2 and 89 nM in the data set on Plasmodium falciparum [8]. The compound also yielded a pKa in data set [3] of 9.47. In addition, the solubility at 18 h in data set [6] turned out to be 32 µM (≈ 15.5 µg/mL). In addition, the Papp at 0.5 h in data set [7] came to 237 ×10⁻⁶ cm/s.

Take `COc1cccc(CNCCCNc2ccnc3cc(CC4CCCCC4)ccc23)c1O`: the “Ratio EC50” value with Plasmodium falciparum [1] is given as 52.7; in data set [4], 19.6; in [5], 0.4. Moreover, the EC50 with Plasmodium falciparum [2] is 50 nM; in the data set on HepG2, 970 nM; in the data set with Plasmodium falciparum [8], 2610 nM. In [3], this compound displayed a pKa of 9.47. The amount in solution in [6] (solubility at 18 h) came to 4.2 µM (≈ 1.82 µg/mL). Besides, the Papp at 0.5 h in data set [7] worked out at 23 ×10⁻⁶ cm/s.

Turning to `COc1ccc(F)cc1CNCCCNc1ccnc2cc(CCC(C)C)ccc12`, the figures for the “Ratio EC50” value (with Plasmodium falciparum [1]; in data set [4]; in data set [5]) were 3.1, 7.7 and 2.5, respectively. Moreover, the figures for the EC50 in the data set with Plasmodium falciparum [2], in the data set on HepG2 and in the data set with Plasmodium falciparum [8] were 116 nM, 890 nM and 360 nM, respectively. In data set [3], this compound showed a pKa of 9.47. In data set [6], this compound yielded a solubility at 18 h of 4.2 µM (≈ 1.72 µg/mL). The Papp at 0.5 h in [7] was 23 ×10⁻⁶ cm/s.

As for `COc1ccc(-c2ccc3c(NCCCNCc4cccc(OC)c4O)ccnc3c2)cc1`, the results for the “Ratio EC50” value (in the data set with Plasmodium falciparum [1]; in data set [4]; in [5]) were 6, 122.9 and 20.6, respectively. Further, the EC50 with Plasmodium falciparum [2] is 13 nM; with HepG2, 1600 nM; in the data set with Plasmodium falciparum [8] it was 78 nM. In addition, the pKa in data set [3] was determined as 9.47. In [6], this compound registered a solubility at 18 h of 32 µM (≈ 14.2 µg/mL). Also, the Papp at 0.5 h in data set [7] was 237 ×10⁻⁶ cm/s.

Turning to `COc1cccc(CNCCCNc2ccnc3cc(-c4ccc(C(C)(C)C)cc4)ccc23)c1O`, the figures for the “Ratio EC50” value (in the data set on Plasmodium falciparum [1]; in data set [4]; in [5]) were 1.7, 2.8 and 1.7, respectively. Also, the EC50 in the data set with Plasmodium falciparum [2] is 251 nM; in the data set on HepG2, 690 nM; with Plasmodium falciparum [8] it was 418 nM. In data set [3], this compound returned a pKa of 9.47. This compound also had a solubility at 18 h in data set [6] of 32 µM (≈ 15 µg/mL). Further, in [7], the Papp at 0.5 h amounted to 237 ×10⁻⁶ cm/s.

Take `CC(C)(C)c1ccc(Oc2ccc3c(NCCCNCc4ccc5c(c4)OCO5)ccnc3c2)cc1`: the results for the “Ratio EC50” value (in the data set on Plasmodium falciparum [1]; in data set [4]; in [5]) were 17.9, 7 and 0.4, respectively. The EC50 in the data set with Plasmodium falciparum [2] was found to be 137 nM; with HepG2 it was 900 nM; in the data set with Plasmodium falciparum [8], 2450 nM. In [3], this compound gave a pKa of 9.28. This compound yielded a solubility at 18 h in data set [6] of 14.5 µM (≈ 7.01 µg/mL). Further, the Papp at 0.5 h in data set [7] was 317 ×10⁻⁶ cm/s.
